Assay results: ChEMBL document CHEMBL1136130, “Synthesis and biological evaluation of gambierol analogues” (Bioorg Med Chem Lett, 2003)

Test: Minimal lethal dose of compound expressed as toxicity against male mice (ddY strain) after intraperitoneal administration
Settings: mouse, in vivo, ip
In short: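 Male ddY mice (12–17 g) received single intraperitoneal injections of HPLC-purified samples suspended in 1% Tween 60 at a range of dose levels. Lethality and neurological signs were observed. The minimal lethal dose is reported in mg/kg.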

SMILES | Min lethal dose [mg/kg]
C=CC/C=C\C=C/[C@H]1O[C@H]2C[C@H]3O[C@H]4CC[C@H]5O[C@H]6C[C@@]7(C)O[C@@]8(C)[C@@H](O)C[C@H](CCCO)O[C@@H]8C[C@@H]7O[C@@H]6C[C@@H]5O[C@]4(C)C[C@]3(C)O[C@@H]2CC[C@@H]1O | > 11.9
C=CC/C=C\C=C/[C@H]1O[C@H]2C[C@H]3O[C@H]4CC[C@H]5O[C@H]6C[C@@]7(C)O[C@@]8(C)[C@@H](O)C[C@H](CCCO)O[C@@H]8C[C@@H]7O[C@@H]6C[C@@H]5O[C@]4(C)C[C@]3(C)O[C@@H]2C=C[C@]1(C)O | 0.05
C=CC/C=C\C=C/[C@H]1O[C@H]2C[C@H]3O[C@H]4CC[C@H]5O[C@H]6C[C@@]7(C)O[C@@]8(C)[C@@H](O)C[C@H](CCCO)O[C@@H]8C[C@@H]7O[C@@H]6C[C@@H]5O[C@]4(C)C[C@]3(C)O[C@@H]2CC[C@]1(C)O | 7.9
C=CC/C=C\C=C/[C@H]1O[C@H]2C[C@H]3O[C@H]4CC[C@H]5O[C@H]6C[C@@]7(C)O[C@@]8(C)[C@@H](O)C[C@H](CCCO)O[C@@H]8C[C@@H]7O[C@@H]6C[C@@H]5O[C@]4(C)C[C@]3(C)O[C@@H]2C=C[C@@H]1O | 0.34
CCCCC/C=C\[C@H]1O[C@H]2C[C@H]3O[C@H]4CC[C@H]5O[C@H]6C[C@@]7(C)O[C@@]8(C)[C@@H](OCc9ccccc9)C[C@H](CCCOCc9ccccc9)O[C@@H]8C[C@@H]7O[C@@H]6C[C@@H]5O[C@]4(C)C[C@]3(C)O[C@@H]2CC[C@]1(C)O[Si](C)(C)C(C)(C)C | > 7.6
C[C@@]12O[C@]3(C)C[C@@H]4O[C@@H]5CC[C@@H]6O[C@@H]7C[C@@H]8O[C@H](CO)[C@@H](O)CC[C@H]8O[C@@]7(C)C[C@@]6(C)O[C@H]5C[C@H]4O[C@H]3C[C@H]1O[C@@H](CCCO)C[C@@H]2O | > 18.3
CC(=O)OC[C@H]1O[C@H]2C[C@H]3O[C@H]4CC[C@H]5O[C@H]6C[C@@]7(C)O[C@@]8(C)[C@@H](O)C[C@H](CCCO)O[C@@H]8C[C@@H]7O[C@@H]6C[C@@H]5O[C@]4(C)C[C@]3(C)O[C@@H]2CC[C@@H]1OC(C)=O | > 8.2
